Drawing on ChEMBL document CHEMBL4265908, “Structure-activity and structure-property relationships of novel Nrf2 activators with a 1,2,4-oxadiazole core and their therapeutic effects on acetaminophen (APAP)-induced acute liver injury” (Eur J Med Chem, 2018), this text covers Activity for twelve compounds.

SMILES strings stand for the structures.

What all share (format): cell-based
Data set [1] addresses T1, Nuclear factor erythroid 2-related factor 2 (Homo sapiens) (UniProt Q16236).
T1 sequence (whole entry): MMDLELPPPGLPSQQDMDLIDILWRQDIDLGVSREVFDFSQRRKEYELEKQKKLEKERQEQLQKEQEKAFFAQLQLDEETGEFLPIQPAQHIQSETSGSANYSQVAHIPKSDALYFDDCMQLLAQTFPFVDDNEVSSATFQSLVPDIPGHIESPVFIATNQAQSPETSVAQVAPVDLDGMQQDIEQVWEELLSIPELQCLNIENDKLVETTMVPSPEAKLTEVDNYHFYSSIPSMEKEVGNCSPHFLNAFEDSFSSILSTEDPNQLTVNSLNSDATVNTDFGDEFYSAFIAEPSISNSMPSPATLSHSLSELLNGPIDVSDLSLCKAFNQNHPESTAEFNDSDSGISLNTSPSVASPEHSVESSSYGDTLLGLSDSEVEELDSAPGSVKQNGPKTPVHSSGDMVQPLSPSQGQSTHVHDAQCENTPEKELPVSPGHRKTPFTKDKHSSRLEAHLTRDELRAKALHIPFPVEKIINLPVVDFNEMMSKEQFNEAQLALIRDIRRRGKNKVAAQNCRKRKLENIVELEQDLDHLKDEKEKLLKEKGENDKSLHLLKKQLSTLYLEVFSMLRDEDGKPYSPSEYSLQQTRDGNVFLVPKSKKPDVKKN
Description: Activation of Nrf2 in human HepG2-ARE-C8 cells assessed as induction of ARE-mediated luciferase activity at 20 uM after 24 hrs by luciferase reporter gene assay relative to control. The essentials: (§1)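 HepG2-ARE-C8 cells stably carrying ARE-luciferase, grown in DMEM with 10% FBS at 37 °C and 5% CO2. Seeded at 5 × 10^4 cells/well, left overnight, then given compound diluted from a 10 mM DMSO stock for 24 h. Cells lysed and luciferase read as RLU. Inductivity = (RLUtest − RLUblank)/(RLUcontrol − RLUblank), with DMSO as control. Mean ± SEM of three experiments.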
(Reporter assays use an easily measured gene product as a stand-in for the process of interest.)

In data set [2] the target is T1, Nuclear factor erythroid 2-related factor 2 (Homo sapiens). Description: Activation of Nrf2 in human HepG2-ARE-C8 cells assessed as induction of ARE-mediated luciferase activity at 0.1 uM after 24 hrs by luciferase reporter gene assay relative to control. The essentials:
as §1

For data set [3] the target is unchanged. As to the kind of experiment: Activation of Nrf2 in human HepG2-ARE-C8 cells assessed as induction of ARE-mediated luciferase activity at 0.01 uM after 24 hrs by luciferase reporter gene assay relative to control. In outline:
as §1

For data set [4] the target is unchanged. As to the kind of experiment: Activation of Nrf2 in human HepG2-ARE-C8 cells assessed as induction of ARE-mediated luciferase activity at 80 uM after 24 hrs by luciferase reporter gene assay relative to control. In outline:
as §1

For data set [5] the target is unchanged. Description: Activation of Nrf2 in human HepG2-ARE-C8 cells assessed as induction of ARE-mediated luciferase activity at 1 uM after 24 hrs by luciferase reporter gene assay relative to control. The essentials: as §1
Data set [6] concerns HepG2. As to the kind of experiment: Cytotoxicity against human HepG2 cells at 80 uM after 24 hrs by MTT assay. As to conditions: hepg2, 24 h.
In data set [7] the target is T1, Nuclear factor erythroid 2-related factor 2 (Homo sapiens). As to the kind of experiment: Activation of Nrf2 in human HepG2-ARE-C8 cells assessed as induction of ARE-mediated luciferase activity at 40 uM after 24 hrs by luciferase reporter gene assay relative to control. In outline:
as §1

On to `Fc1ccc(-c2nc(-c3ccc4nc[nH]c4c3)no2)c(Br)c1`, for which the Activity in data set [1] was 12.1; in data set [2], 2.65; in data set [3], 1.01; in data set [4] it was 25.1; in data set [5], 4.18; in data set [6], “Non-Toxic”. The Activity in data set [7] is 21.6.

For `Fc1ccc(-c2noc(-c3ccc(F)c(F)c3)n2)cc1`, the Activity was 3.75 in data set [1]; 2.12 in data set [2]; 1.76 in data set [3]; 6.93 in data set [4]; 2.05 in data set [5]; “Non-Toxic” in data set [6]. In addition, the Activity in data set [7] stood at 5.68.

For the compound `Fc1ccc(-c2nc(-c3cccnc3)no2)cc1F`, the Activity in data set [1] is 3.15; in data set [2], 1.71; in data set [3], 1.45; in data set [4], 4.15; in data set [5], 2.02; in data set [6], “Non-Toxic”. Further, the Activity in data set [7] stood at 3.15.

Take `Fc1ccc(-c2nc(-c3ccccc3Br)no2)cc1F`: the Activity in data set [1] is 1.98; in data set [2], 1.16; in data set [3], 0.58; in data set [4] it was 3.63; in data set [5], 1.76; in data set [6], “Non-Toxic”. Further, in data set [7], the Activity amounted to 2.63.

Take `Fc1ccc(-c2nc(-c3cccc4[nH]ccc34)no2)cc1F`: the Activity in data set [1] was 2.36; in data set [2], 1.88; in data set [3], 0.83; in data set [4] it was 4.02; in data set [5], 2.01; in data set [6], “Non-Toxic”. The Activity in data set [7] amounted to 3.77.

For `Fc1ccc(-c2noc(-c3ccc(F)c(F)c3)n2)cc1F`, the Activity in data set [1] was 1.73; in data set [2], 1.36; in data set [3] it was 1.42; in data set [4], 2.56; in data set [5], 1.73; in data set [6] it was “Non-Toxic”. Also, the Activity in data set [7] amounted to 2.68.

Regarding `CC(=O)c1ccc(-c2noc(-c3ccc(F)c(F)c3)n2)cc1`, the Activity is 2.61 in data set [1]; 2.03 in data set [2]; 1.25 in data set [3]; 5.01 in data set [4]; 2.04 in data set [5]; “Non-Toxic” in data set [6]. Moreover, in data set [7], the Activity is 3.78.

Regarding `Fc1ccc(F)c(-c2nc(-c3ccc4nc[nH]c4c3)no2)c1`, the Activity is 16.9 in data set [1]; 4.15 in data set [2]; 2.31 in data set [3]; 21.9 in data set [4]; 5.24 in data set [5]; “Non-Toxic” in data set [6]. Besides, the Activity in data set [7] came to 20.2.

As for `Fc1ccc(-c2nc(-c3ncccc3F)no2)cc1F`, the Activity in data set [1] was 1.75; in data set [2], 1.25; in data set [3], 1.15; in data set [4], 2.95; in data set [5], 1.56; in data set [6] it was “Non-Toxic”. Also, in data set [7], the Activity amounted to 2.52.

As to `Fc1ccc(-c2nc(-c3ccc4[nH]cnc4c3)no2)cc1Cl`, in data set [6], the Activity result is “Non-Toxic”.

Turning to `Fc1ccc(-c2nc(-c3ncccn3)no2)cc1F`, the Activity was 2.05 in data set [1]; 1.06 in data set [2]; 0.92 in data set [3]; 5.82 in data set [4]; 1.07 in data set [5]; “Non-Toxic” in data set [6]. For the same compound, the Activity in data set [7] was 2.95.

Take `Fc1ccc(-c2nc(-c3ccc4nc[nH]c4c3)no2)cc1Cl`: the Activity is 7.53 in data set [1]; 3.88 in data set [2]; 1.04 in data set [3]; 12.5 in data set [4]; 3.22 in data set [5]; 9.59 in data set [7].
